# Measurements from ChEMBL document CHEMBL4145557, “Discovery of Tirasemtiv, the First Direct Fast Skeletal Muscle Troponin Activator” (ACS Med Chem Lett, 2018).
# Activity calls are given as the source filed them. No cut-off for these calls is given here.
# Columns and labels:
# Oryctolagus cuniculus [1] = species: Oryctolagus cuniculus; test: Activation of troponin in rabbit fast skeletal muscle fibers assessed as increase in calcium stimulated activity by measuring compound concentration that produces 40% increase in myofibril ATPase activity at 25% of calcium concentration needed for maximal response by pyruvate kinase/lactate dehydrogenase-coupled based assay
# Method in brief: (§1)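 Myofibril ATPase rate (used as a surrogate for force), with fast-skeletal myofibrils from rabbit muscle. For cardiac and slow-skeletal activity, mixed sarcomeres combine myosin and thin-filament preparations from fast, slow or cardiac muscle. AC40 is the concentration giving a 40% increase in ATPase activity at 25% of the calcium level needed for a maximal response in control preparations. Duplicate experiments.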
# [2] = Fraction unbound in rat plasma at 5 uM after 6 hrs by equilibrium dialysis based HPLC method; assay type: ADME, cell-free
# [3] = Extraction ratio in dog liver microsomes measured up to 90 mins by HPLC/MS/MS analysis; assay type: ADME, Canis lupus familiaris, microsome; settings: read-out: ERH
# [4] = Apparent permeability of the compound in human Caco2 cells; assay type: ADME, cell-based; settings: caco-2
# Rattus norvegicus [5] = test: Oral bioavailability in Sprague-Dawley rat at 1 mg/kg by HPLC method; assay type: ADME, organism-based; settings: in vivo
# Method in brief: (§2)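 Pharmacokinetics at a dose of 1 mg/kg, comparing oral and intravenous administration to derive bioavailability, clearance and steady-state volume of distribution. In rats, compounds were dosed as crystalline suspensions.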
# [6] = Extraction ratio in human liver microsomes measured up to 90 mins by HPLC/MS/MS analysis; assay type: ADME, microsome; settings: read-out: ERH
# [7] = Extraction ratio in rat liver microsomes measured up to 90 mins by HPLC/MS/MS analysis; assay type: ADME, microsome; settings: read-out: ERH
# Mus musculus = test: Volume of distribution at steady state in mouse at 1 mg/kg, po or 1 mg/kg iv via bolus by HPLC method; assay type: ADME, organism-based; settings: in vivo; method in brief: as §2
# Rattus norvegicus [8] = test: Increase in muscle force in rat extensor digitorum longus muscle dosed systemically measured every two mins by in situ live fiber activity assay; assay type: functional, organism-based
# [9] = Oral bioavailability in Beagle dog at 1 mg/kg by HPLC method; assay type: ADME, organism-based, Canis lupus familiaris; settings: in vivo; method in brief: as §2
# [10] = (§3) Volume of distribution at steady state in Sprague-Dawley rat at 1 mg/kg, po or 1 mg/kg iv via bolus by HPLC method; assay type: ADME, organism-based; settings: Sprague-Dawley, in vivo, read-out: Vdss; method in brief: as §2
# [11] = Extraction ratio in mouse liver microsomes measured up to 90 mins by HPLC/MS/MS analysis; assay type: ADME, microsome; settings: read-out: ERH
# [12] = Fraction unbound in human plasma at 5 uM after 6 hrs by equilibrium dialysis based HPLC method; assay type: ADME, cell-free
# [13] = Oral bioavailability in mouse at 1 mg/kg by HPLC method; assay type: ADME, organism-based; settings: in vivo; method in brief: as §2
# Canis familiaris = test: Volume of distribution at steady state in Beagle dog at 1 mg/kg, po or 1 mg/kg iv via bolus by HPLC method; assay type: ADME, organism-based, Canis lupus familiaris; settings: in vivo; method in brief: as §2
# Cytochrome P450 1A2 [14] = biological target: T1, Cytochrome P450 1A2 (Homo sapiens, UniProt P05177); test: Time dependent inhibition of CYP1A2 in human liver microsomes using phenacetin as substrate preincubated for 30 mins followed by NADP addition; settings: TDE = time-dependent effect
# T1 sequence (P05177 whole entry): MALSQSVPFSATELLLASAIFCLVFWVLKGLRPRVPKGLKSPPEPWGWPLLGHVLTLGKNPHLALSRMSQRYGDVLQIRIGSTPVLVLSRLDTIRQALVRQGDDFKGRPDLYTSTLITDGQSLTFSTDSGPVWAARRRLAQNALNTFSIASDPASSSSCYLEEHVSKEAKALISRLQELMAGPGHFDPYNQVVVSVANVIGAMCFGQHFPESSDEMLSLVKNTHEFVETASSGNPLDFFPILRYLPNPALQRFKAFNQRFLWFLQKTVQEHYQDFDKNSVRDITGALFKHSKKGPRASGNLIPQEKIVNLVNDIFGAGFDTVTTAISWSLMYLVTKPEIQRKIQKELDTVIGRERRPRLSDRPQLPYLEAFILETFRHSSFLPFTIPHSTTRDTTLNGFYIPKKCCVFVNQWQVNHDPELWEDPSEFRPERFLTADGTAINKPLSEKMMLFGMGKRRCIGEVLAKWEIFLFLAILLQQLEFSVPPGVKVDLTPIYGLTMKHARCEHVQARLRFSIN
# Cytochrome P450 1A2 [15] = biological target: T1, Cytochrome P450 1A2; test: Inhibition of CYP1A2 in human liver microsomes using phenacetin as substrate in presence of NADP; assay type: ADME
# Oryctolagus cuniculus [16] = species: Oryctolagus cuniculus; test: Activation of troponin in rabbit fast skeletal muscle fibers assessed as increase in calcium stimulated activity by measuring compound concentration that produces 30% increase in tension at 25% of calcium concentration needed for maximal response by […]
# Method in brief: (§4)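 Skinned-fiber tension assay on a mounted fiber, measuring the force–calcium relationship. Fast fibers are rabbit psoas; slow fibers are primarily slow rabbit semimembranosus. DF30 is the concentration giving a 30% increase in tension at 25% of the calcium level needed for a maximal response in control preparations.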
# Rattus norvegicus [17] = test: as §3; assay type: ADME, organism-based; settings: in vivo; method in brief: as §2
# Bos taurus [18] = species: Bos taurus; test: Activation of troponin C in […] bovine cardiac muscle fibers assessed as increase in calcium stimulated activity by measuring compound concentration that produces 40% increase in myofibril ATPase activity at 25% of calcium concentration needed for maximal response by pyruvate kinase/lactate dehydrogenase-coupled based assay; method in brief: as §1
# Bos taurus [19] = species: Bos taurus; test: Activation of troponin C in bovine masseter slow skeletal muscle fibers assessed as increase in calcium stimulated activity by measuring compound concentration that produces 40% increase in myofibril ATPase activity at 25% of calcium concentration needed for maximal response by pyruvate kinase/lactate dehydrogenase-coupled based assay; method in brief: as §1
# Oryctolagus cuniculus [20] = species: Oryctolagus cuniculus; test: Activation of troponin C in rabbit primarily slow semi membranosus muscle fibers assessed as increase in calcium level by skinned fiber assay; method in brief: as §4
# Oryctolagus cuniculus [21] = species: Oryctolagus cuniculus; test: Activation of troponin in rabbit primarily fast psoas muscle fibers assessed as increase in calcium level by skinned fiber assay; method in brief: as §4
smiles,measurement,setting,value
CCC(CC)n1c(=O)[nH]c2ncc(C(F)(F)F)nc21,EC40,Oryctolagus cuniculus [1],11.3 µM
C[C@@H](c1ccccc1)n1c(=O)[nH]c2ncc(-c3ccccc3)nc21,EC40,Oryctolagus cuniculus [1],> 49 µM
C[C@@H](c1ccccc1)n1c(=O)[nH]c2ncc(S(C)(=O)=O)nc21,EC40,Oryctolagus cuniculus [1],> 49 µM
C#Cc1cnc2nc(O)n(C(CC)CC)c2n1 [TIRASEMTIV],Fu,[2],6.9%
same,hepatic extraction ratio at 1.5 h,[3],< 0.21
same,Papp,[4],> 50 ×10⁻⁶ cm/s
same,F,Rattus norvegicus [5],98%
same,hepatic extraction ratio at 1.5 h,[6],< 0.2
same,hepatic extraction ratio at 1.5 h,[7],0.26 to 0.3
same,Vdss,Mus musculus,1 L/kg
same,Activity,Rattus norvegicus [8],Dose-dependent effect
same,bioavailability,[9],93%
same,Vd,[10],0.8 to 2.6 L/kg
same,hepatic extraction ratio at 1.5 h,[11],0.24
same,Fu,[12],1.9%
same,bioavailability,[13],43%
same,Vdss,Canis familiaris,1.7 L/kg
same,inhibition (INH),Cytochrome P450 1A2 [14],Tde
same,IC50,Cytochrome P450 1A2 [15],20 µM
same,EC40,Oryctolagus cuniculus [1],0.1 µM
same,EC30,Oryctolagus cuniculus [16],0.3 µM
CC(C)n1c(=O)[nH]c2ncc(Br)nc21,EC40,Oryctolagus cuniculus [1],6 µM
same,EC30,Oryctolagus cuniculus [16],2.2 µM
CCC(CC)n1c(O)nc2ncc(OC)nc21,hepatic extraction ratio at 1.5 h,[6],< 0.2
same,hepatic extraction ratio at 1.5 h,[7],> 0.7
CSc1cnc2[nH]c(=O)n([C@@H](C)c3ccccc3)c2n1,EC40,Oryctolagus cuniculus [1],2.6 µM
same,EC30,Oryctolagus cuniculus [16],3.8 µM
C=Cc1cnc2[nH]c(=O)n([C@@H](C)c3ccccc3)c2n1,EC40,Oryctolagus cuniculus [1],3.5 µM
same,EC30,Oryctolagus cuniculus [16],4.6 µM
CC(C)(C)n1c(O)nc2ncc(Br)nc21,hepatic extraction ratio at 1.5 h,[6],0.2
same,hepatic extraction ratio at 1.5 h,[7],0.3
CC(C)(C)n1c(=O)[nH]c2ncc(Br)nc21,EC40,Oryctolagus cuniculus [1],0.8 µM
same,EC30,Oryctolagus cuniculus [16],4.6 µM
CCC(CC)n1c(O)nc2ncc(C)nc21,hepatic extraction ratio at 1.5 h,[6],< 0.2
same,hepatic extraction ratio at 1.5 h,[7],0.7
CCC(CC)n1c(=O)[nH]c2ncc(Cl)nc21,Fu,[2],1.1%
same,F,Rattus norvegicus [5],100%
same,hepatic extraction ratio at 1.5 h,[6],< 0.2
same,hepatic extraction ratio at 1.5 h,[7],0.4
same,Vdss,Rattus norvegicus [17],3.4 L/kg
same,Fu,[12],0.8%
same,EC40,Oryctolagus cuniculus [1],0.5 µM
same,EC30,Oryctolagus cuniculus [16],0.6 µM
CC#Cc1cnc2[nH]c(=O)n(C(CC)CC)c2n1,EC40,Oryctolagus cuniculus [1],> 49 µM
C[C@@H](c1ccccc1)n1c(=O)[nH]c2ncc(-c3ccco3)nc21,EC40,Bos taurus [18],> 49 µM
same,EC40,Bos taurus [19],> 39 µM
same,EC40,Oryctolagus cuniculus [1],7 µM
same,EC30,Oryctolagus cuniculus [16],30.6 µM
same,Activity,Oryctolagus cuniculus [20],inactive
same,Activity,Oryctolagus cuniculus [21],Active
O=c1[nH]c2ncc(Br)nc2n1C1CCCCC1,EC40,Oryctolagus cuniculus [1],10 µM
CCC(CC)n1c(=O)[nH]c2ncc(C#N)nc21,EC40,Oryctolagus cuniculus [1],36.3 µM
C[C@@H](c1ccccc1)n1c(O)nc2ncc(Br)nc21,hepatic extraction ratio at 1.5 h,[6],< 0.3
same,hepatic extraction ratio at 1.5 h,[7],0.5
O=c1[nH]c2ncc(Br)nc2n1C1CC1,EC40,Oryctolagus cuniculus [1],> 49 µM
C[C@@H](c1ccccc1)n1c(=O)[nH]c2ncc(Br)nc21,EC40,Oryctolagus cuniculus [1],1.6 µM
same,EC30,Oryctolagus cuniculus [16],3 µM
C[C@H](c1ccccc1)n1c(=O)[nH]c2ncc(-c3ccco3)nc21,EC40,Oryctolagus cuniculus [1],> 49 µM
C#Cc1cnc2nc(OC)n(C(CC)CC)c2n1,EC40,Oryctolagus cuniculus [1],> 39.2 µM
COc1cnc2[nH]c(=O)n([C@@H](C)c3ccccc3)c2n1,EC40,Oryctolagus cuniculus [1],8.9 µM
C#Cc1cnc2oc(=O)n(C(CC)CC)c2n1,EC40,Oryctolagus cuniculus [1],> 39.2 µM
O=c1[nH]c2ncc(-c3ccco3)nc2n1Cc1ccccc1,EC40,Oryctolagus cuniculus [1],> 49 µM
CCC(CC)n1c(=O)[nH]c2nccnc21,EC40,Oryctolagus cuniculus [1],14 µM
CCC(CC)n1c(=O)[nH]c2ncc(OC)nc21,EC40,Oryctolagus cuniculus [1],2.2 µM
CCC(CC)n1c(=O)[nH]c2ncc(Br)nc21,EC40,Oryctolagus cuniculus [1],0.3 µM
same,EC30,Oryctolagus cuniculus [16],0.4 µM
CCC(CC)n1c(O)nc2ncc(Br)nc21,Fu,[2],1.3%
same,F,Rattus norvegicus [5],62%
same,hepatic extraction ratio at 1.5 h,[6],< 0.2
same,hepatic extraction ratio at 1.5 h,[7],0.4
same,Vdss,Rattus norvegicus [17],6.5 L/kg
same,Fu,[12],0.5%
CCC(CC)n1c(O)nc2ncc(C(F)(F)F)nc21,hepatic extraction ratio at 1.5 h,[6],< 0.2
same,hepatic extraction ratio at 1.5 h,[7],0.2
C[C@@H](c1ccccc1)n1c(=O)[nH]c2ncc(C#N)nc21,EC40,Oryctolagus cuniculus [1],> 49 µM
CC[C@H](C)n1c(=O)[nH]c2ncc(Br)nc21,EC40,Oryctolagus cuniculus [1],1 µM
same,EC30,Oryctolagus cuniculus [16],5.1 µM
CC[C@H](C)n1c(O)nc2ncc(Br)nc21,hepatic extraction ratio at 1.5 h,[6],< 0.2
same,hepatic extraction ratio at 1.5 h,[7],0.3
CCC(CC)n1c(=O)[nH]c2ncc(C)nc21,EC40,Oryctolagus cuniculus [1],2 µM
same,EC30,Oryctolagus cuniculus [16],4.4 µM
C=Cc1cnc2[nH]c(=O)n(C(CC)CC)c2n1,hepatic extraction ratio at 1.5 h,[6],0.5
same,hepatic extraction ratio at 1.5 h,[7],> 0.7
same,EC40,Oryctolagus cuniculus [1],1.1 µM
same,EC30,Oryctolagus cuniculus [16],1.1 µM
CCC(CC)n1c(O)nc2ncc(C#N)nc21,hepatic extraction ratio at 1.5 h,[6],< 0.2
same,hepatic extraction ratio at 1.5 h,[7],< 0.2
CCc1cnc2[nH]c(=O)n([C@@H](C)c3ccccc3)c2n1,EC40,Oryctolagus cuniculus [1],21.8 µM
CC(=O)c1cnc2nc(O)n([C@@H](C)c3ccccc3)c2n1,EC40,Oryctolagus cuniculus [1],> 49 µM
